Source: ChEMBL document CHEMBL1134666, “Design, synthesis, and biological evaluation of novel nucleoside and nucleotide analogues as agents against DNA viruses and/or retroviruses” (J Med Chem, 2001)

Key:
[1] = substrate: Nc1nc(O)c2c(ncn2COCCO)n1; details: Chlorocebus sabaeus; Vero
[2] = substrate: Nc1nc2c(ncn2COCCO)c(=O)[nH]1; details: Chlorocebus sabaeus; Vero
[3] = substrate: Nc1ncnc2ncn(COCCO)c12; details: herpes simplex virus
[4] = substrate: Nc1nc(O)c2c(ncn2COCCO)n1; details: herpes simplex virus
[5] = substrate: Nc1ncnc2c1ncn2[C@@H]1O[C@H](CO)[C@@H](O)[C@@H]1O; details: herpes simplex virus
[6] = substrate: Nc1ncnc2c1ncn2COCCO; details: herpes simplex virus
[7] = substrate: Nc1ncnc2ncn(CCOCP(=O)(O)O)c12; assay: (§1) Michaelis rate constant is determined by the Lineweaver and Burk method against PRPP synthetase
In short: (§2)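 PRPP synthetase reaction in 10.0 mM potassium phosphate buffer (pH 8.0) with 5.0 mM MgCl₂, 2.5 mM PRPP, 0.04 unit enzyme and AMP or test nucleotide. Reactions ran linearly and were stopped with MeOH after 4 h. Diphosphate or ATP formation was analysed by anion-exchange HPLC. Inhibition was measured at different AMP concentrations plus inhibitor, with 0.002 unit enzyme, 37 °C, 15 min, ATP formation followed by HPLC.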

[8] = substrate: Nc1ncnc2c1ncn2[C@@H]1O[C@H](COP(=O)(O)O)[C@@H](OP(=O)(O)COCCn2cnc3ncnc(N)c32)[C@H]1O; assay: as §1
In short: as §2

[9] = substrate: Nc1ncnc2ncn(CCOCP(=O)(O)O)c12; assay: (§3) Michaelis rate constant is determined by the Lineweaver and Burk method against adenosine deaminase
In short: (§4)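 Reaction velocity measured as µmol/min per mg enzyme across substrate concentrations.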

[10] = substrate: Nc1ncnc2c1ncn2[C@@H]1O[C@H](COP(=O)(O)O)[C@@H](OP(=O)(O)COCCn2cnc3ncnc(N)c32)[C@H]1O; assay: as §3
In short: as §4

[11] = substrate: Nc1ncnc2ncn(COCCO)c12; assay: as §3
In short: as §4

[12] = substrate: COC1=C(OC)/C(=C/COP(=O)(O)COCCn2cnc3c(N)ncnc32)OC1=O; assay: as §3
In short: as §4

[13] = substrate: COC1=C(OC)/C(=C/COP(=O)(O)OC[C@H]2O[C@@H](n3cnc4c(N)ncnc43)[C@H](O)[C@@H]2OP(=O)(O)COCCn2cnc3ncnc(N)c32)OC1=O; assay: as §3
In short: as §4

B1: Thymidine kinase, cytosolic (Homo sapiens), P04183 (protein)
chain: MSCINLPTVLPGSPSKTRGQIQVILGPMFSGKSTELMRRVRRFQIAQYKCLVIKYAKDTRYSSSFCTHDRNTMEALPACLLRDVAQEALGVAVIGIDEGQFFPDIVEFCEAMANAGKTVIVAALDGTFQRKPFGAILNLVPLAESVVKLTAVCMECFREAAYTKRLGTEKEVEVIGGADKYHSVCRLCYFKKASGQPAGPDNKENCPVPGKPGEAVAARKLFAPQQILQCSPAN
Km [1]: 18.3 µM | Km [2]: 2.2 µM | Km [3]: 30 µM | Km [4]: 12.8 µM | Km [5]: 1.5 µM | Km [6]: 2 µM

B2: Phosphoribosyl pyrophosphate synthase-associated protein 2 (Homo sapiens), O60256 (protein)
chain: MFCVTPPELETKMNITKGGLVLFSANSNSSCMELSKKIAERLGVEMGKVQVYQEPNRETRVQIQESVRGKDVFIIQTVSKDVNTTIMELLIMVYACKTSCAKSIIGVIPYFPYSKQCKMRKRGSIVSKLLASMMCKAGLTHLITMDLHQKEIQGFFNIPVDNLRASPFLLQYIQEEIPDYRNAVIVAKSPASAKRAQSFAERLRLGIAVIHGEAQDAESDLVDGRHSPPMVRSVAAIHPSLEIPMLIPKEKPPITVVGDVGGRIAIIVDDIIDDVDSFLAAAETLKERGAYKIFVMATHGLLSSDAPRRIEESAIDEVVVTNTIPHEVQKLQCPKIKTVDISMILSEAIRRIHNGESMSYLFRNIGLDD
Km [7]: 4800 µM | Km [8]: 570 µM

B3: Adenosine deaminase (Bos taurus), P56658 (protein)
chain: MAQTPAFNKPKVELHVHLDGAIKPETILYYGRKRGIALPADTPEELQNIIGMDKPLSLPEFLAKFDYYMPAIAGCREAVKRIAYEFVEMKAKDGVVYVEVRYSPHLLANSKVEPIPWNQAEGDLTPDEVVSLVNQGLQEGERDFGVKVRSILCCMRHQPSWSSEVVELCKKYREQTVVAIDLAGDETIEGSSLFPGHVKAYAEAVKSGVHRTVHAGEVGSANVVKEAVDTLKTERLGHGYHTLEDATLYNRLRQENMHFEVCPWSSYLTGAWKPDTEHPVVRFKNDQVNYSLNTDDPLIFKSTLDTDYQMTKNEMGFTEEEFKRLNINAAKSSFLPEDEKKELLDLLYKAYGMPSPASAEQCL
Km [9]: > 800 µM | Km [10]: 160 µM | Km [11]: 200 µM | Km [12]: > 800 µM | Km [13]: 640 µM
